{"data": "Measurements collected from several papers", "target": "NT-3 growth factor receptor (NTRK3, Homo sapiens, UniProt Q16288)", "note": "Compare with care: the assays were run in different laboratories."}
{"SMILES": "Cc1ccc(C(=O)Nc2ccc(CN3CCN(C)CC3)c(C(F)(F)F)c2)cc1C#Cc1cnc2cccnn12", "observed": "cell-free assay", "concentration": "23.5 nM", "measurement": "remaining signal", "result": "26%"}
{"SMILES": "N#CCCc1ccc2c(c1)-c1[nH]c3ccc([N+](=O)[O-])cc3c1CC(=O)N2", "observed": "cell-free assay", "concentration": "0.5 µM", "measurement": "remaining signal", "result": "61.2%"}
{"SMILES": "N#CC1(c2ccccn2)CCN(Cc2cc(C(=O)N3CCCC3)c(=O)n3ccccc23)CC1", "observed": "cell-free assay", "method": "competition with immobilised ligand", "concentration": "1 µM", "measurement": "remaining binding", "result": "100%"}
{"SMILES": "O=C(Nc1ccc(C(F)(F)F)cc1)Nc1cccc(C(=O)Nc2ccc3[nH]nc(-c4ccccc4)c3c2)c1", "observed": "enzyme activity", "action": "inhibitor", "method": "FRET", "concentration": "1 µM", "measurement": "inhibition", "result": "12.9%"}
{"SMILES": "C[C@@]1(Cc2ccc(C#N)cc2)C(=O)N(c2cc(Cl)cc(Cl)c2)c2ncc(C(=O)NC3(c4nc(C5CCC5)no4)CC3)n21", "observed": "cell-free assay", "method": "competition with immobilised ligand", "concentration": "1 µM", "measurement": "remaining binding", "result": "100%"}
{"SMILES": "O=C(Nc1ccc(I)cc1)Nc1cccc(C(=O)Nc2ccc3[nH]ncc3c2)c1", "observed": "enzyme activity", "action": "inhibitor", "method": "FRET", "concentration": "1 µM", "measurement": "inhibition", "result": "14.6%"}
{"SMILES": "Cc1cc(NC(=O)c2cccc3cc(-c4cccc5[nH]nc(N)c45)ccc23)ccc1F", "observed": "enzyme activity", "action": "inhibitor", "concentration": "0.1 µM", "measurement": "activity vs control", "result": "90%"}
{"SMILES": "Cc1c(NC(=O)c2cc(C(N)=O)nc3cc(F)ccc23)c(C(F)(F)F)nn1Cc1ccc(C(C)(C)C)cc1", "observed": "cell-free assay", "method": "competition with immobilised ligand", "concentration": "1 µM", "measurement": "remaining binding", "result": "100%"}
{"SMILES": "O=C(Nc1ccc(Cl)cc1)Nc1cccc(C(=O)Nc2ccc3[nH]ncc3c2)c1", "observed": "enzyme activity", "action": "inhibitor", "method": "FRET", "concentration": "1 µM", "measurement": "inhibition", "result": "15.4%"}
{"SMILES": "Cc1cnc(NC2CCOCC2)nc1-n1cnc(C(=O)NC(CN)c2cc(F)cc(Cl)c2)c1 (centres unmarked)", "observed": "enzyme activity", "action": "inhibitor", "method": "radiometric", "concentration": "1 µM", "measurement": "remaining activity", "result": "93%"}
{"SMILES": "O=C(Nc1cnn(-c2csc(C(=O)NC3COC3)c2)c1)Nc1c(F)cccc1Cl", "observed": "enzyme activity", "action": "inhibitor", "concentration": "5 µM", "measurement": "remaining activity", "result": "38.6%"}
{"SMILES": "O=C(NC[C@@H]1[C@H]2CN(C(=O)OCc3cc(C(F)(F)F)cc(C(F)(F)F)c3)C[C@@H]12)c1ccc2[nH]nnc2c1", "observed": "cell-free assay", "method": "competition with immobilised ligand", "concentration": "1 µM", "measurement": "remaining binding", "result": "91%"}
{"SMILES": "COc1cc(Cl)c(C(=O)N[C@@H](CN[C@H]2CC[C@@H](N)CC2)Cc2ccc(C#N)cc2)cc1-c1ccc(CN[C@H](C)c2ccc(C)cc2)o1", "observed": "enzyme activity", "action": "inhibitor", "concentration": "1 µM", "measurement": "remaining activity", "result": "96%"}
{"SMILES": "O=C(Nc1ccc2[nH]ncc2c1)c1cccc(NC(=S)Nc2cc(C(F)(F)F)cc(C(F)(F)F)c2)c1", "observed": "enzyme activity", "action": "inhibitor", "method": "FRET", "concentration": "1 µM", "measurement": "inhibition", "result": "11.8%"}
{"SMILES": "Cc1noc([C@H]2C[C@@H](c3ccc(C(F)(F)F)cc3)CN(C(=O)N3CCS(=O)(=O)C3)C2)n1", "observed": "cell-free assay", "method": "competition with immobilised ligand", "concentration": "1 µM", "measurement": "remaining binding", "result": "100%"}
{"SMILES": "O=C(Nc1cccc(C(=O)Nc2ccc3[nH]ncc3c2)c1)Nc1ccccc1C(F)(F)F", "observed": "enzyme activity", "action": "inhibitor", "method": "FRET", "concentration": "1 µM", "measurement": "inhibition", "result": "23.7%"}
{"SMILES": "Clc1ccc(Nc2nnc(Cc3ccncc3)c3ccccc23)cc1", "observed": "cell-free assay", "concentration": "0.5 µM", "measurement": "remaining signal", "result": "92.7%"}
